Source: paper PMC10791108 (Journal of Enzyme Inhibition and Medicinal Chemistry, 2024)
Like-named read-outs stand apart in the source and are kept apart here.

Experiments:
U-2 OS = test: MTT drug sensitivity assay; assay type: cell-based; details: Homo sapiens, U2OS, 72 h, read-out: In vitro growth inhibitory activity (IC50 ± SD) U-2 OS
Outline: (§1)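 ATCC lines were grown at 37 °C, 5% CO2 with 10% FBS and 2 mM L-glutamine (A549, MCF-7: RPMI-1640; HCT-116, U-2 OS: McCoy's 5A; U-87 MG: MEM; HEK293: DMEM). Test compound 0–50 µM for 72 h, then MTT 0.4 mg/ml in PBS, 3 h, 37 °C. Formazan dissolved in DMSO, absorbance 540 nm. IC50 relative to 1% v/v DMSO-treated cells; three independent runs.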

A549 [1] = test: Clonogenic assay; assay type: cell-based, human; details: 24 h treatment, eight days culture, vs DMSO
Outline: (§2)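 A549 or HCT-116 cells were seeded at 400 cells/well and exposed to a range of test compound concentrations for 24 h. After washing, cells were grown for eight days, then fixed in methanol and stained with 0.5% crystal violet. Colonies were counted and viability calculated relative to control. Mean ± SD of three independent experiments.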

Topo IIα [2] = molecular target: T1, Topo IIα (Homo sapiens, UniProt P11388); test: pBR322 DNA relaxation assay; assay type: biochemical; details: for Inhibition of Topo IIα-mediated pBR322 relaxation: gel
A549 [3] = test: MTT drug sensitivity assay; assay type: cell-based; details: Homo sapiens, A549, 72 h, read-out: In vitro growth inhibitory activity (IC50 ± SD) A549
Outline: as §1

U-87 MG = test: MTT drug sensitivity assay; assay type: cell-based; details: Homo sapiens, 72 h, read-out: In vitro growth inhibitory activity (IC50 ± SD) U-87 MG
Outline: as §1

HCT-116 [4] = test: MTT drug sensitivity assay; assay type: cell-based; details: Homo sapiens, HCT-116, 72 h, read-out: In vitro growth inhibitory activity (IC50 ± SD) HCT-116
Outline: as §1

HCT-116 [5] = test: Annexin V-FITC/7-AAD apoptosis assay; assay type: cell-based, human; details: for Necrosis activation HCT-116: statistically significant, **p < 0.001
human Topo IIβ [6] = molecular target: T2, human Topo IIβ (Homo sapiens, UniProt Q02880); test: kDNA decatenation assay; assay type: biochemical; details: gel
Outline: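 Decatenation: 250 ng kDNA was mixed with test compound in reaction buffer. The reaction was started with diluted human Topo IIβ and run for 30 min at 37 °C, then stopped with loading buffer. Products were resolved on a 1% agarose gel in 1× TBE at 20 V for 18 h and stained with ethidium bromide. ETP and ICRF-187 were references.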

Topo IIα [7] = molecular target: T1, Topo IIα; test: kDNA decatenation assay; assay type: biochemical; details: gel
Outline: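 Commercial kit protocol: 250 ng kDNA with test compound in reaction buffer; started by adding diluted human Topo IIα; 30 min at 37 °C; stopped with loading buffer. Products resolved on 1% agarose in 1xTBE, 20 V for 18 h, EtBr-stained, destained in water, imaged. Catenated versus decatenated kDNA judged by migration.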

human Topo IIβ [8] = molecular target: T2, human Topo IIβ; test: pBR322 DNA relaxation assay; assay type: biochemical; details: gel
Outline: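 Supercoiled pBR322 (250 ng) with test compound in reaction buffer. Started by adding diluted human Topo IIβ, incubated 30 min at 37 °C, quenched with loading buffer. Topoisomers separated on 1% agarose in 1× TBE (20 V, 18 h) and visualised by ethidium bromide staining. ETP and ICRF-187 were included as references.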

A549 [9] = test: Annexin V-FITC/7-AAD apoptosis assay; assay type: cell-based, human; details: Annexin V/7-AAD
[10] = test system: all investigated cell lines, including HEK293; test: MTT drug sensitivity assay, statement over all cell lines; assay type: cell-based; details: Homo sapiens, HEK293, 72 h, read-out: IC50 for all investigated cell lines
Outline: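 Cells were exposed to test compound at 0–50 µM for 72 h. Lines: A549 and MCF-7 (RPMI-1640), HCT-116 and U-2 OS (McCoy's 5A), U-87 MG (MEM), HEK293 (DMEM); all with 10% FBS, 37 °C, 5% CO2. MTT (0.4 mg/ml in PBS) for 3 h at 37 °C; formazan dissolved in DMSO; A540. ETP and m-AMSA as references; independent triplicate.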

HCT-116 [11] = test: Clonogenic assay; assay type: cell-based, human; details: 24 h treatment, eight days culture, vs DMSO
Outline: as §2

HCT-116 [12] = test: TUNEL DNA fragmentation analysis; assay type: cell-based, human; details: 24 and 48 h; more pronounced than on A549
HEK293 = test: MTT drug sensitivity assay; assay type: cell-based; details: Homo sapiens, HEK293, 72 h, read-out: In vitro growth inhibitory activity (IC50 ± SD) HEK293
Outline: as §1

Topo IIα [13] = molecular target: T1, Topo IIα; test: DNA cleavage assay; assay type: biochemical; details: for Stabilisation of Topo IIα/DNA cleavage complex (linear pBR322 plasmid): gel, ETP 100 µM
Outline: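 Reaction mix as for the human Topo IIα relaxation assay (plasmid DNA, test compound, reaction buffer), but with fivefold more enzyme. Reaction started by adding human Topo IIα, then 10 min at 37 °C. Products separated by agarose gel electrophoresis in 1× TBE containing EtBr (1 µg/ml), and linear plasmid scored on the gel.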

MCF-7 [14] = test: MTT drug sensitivity assay; assay type: cell-based; details: Homo sapiens, MCF7, 72 h, read-out: In vitro growth inhibitory activity (IC50 ± SD) MCF-7
Outline: as §1

A549 [15] = test: Caspase-3/7 activation; assay type: cell-based, human; details: 24 h, equitoxic concentrations
HCT-116 [16] = test: Cell cycle analysis; assay type: cell-based, human; details: equitoxic concentrations, 24 and 48 h
MCF-7 [17] = test: Cell cycle analysis; assay type: cell-based, human; details: 48 h exposure, equitoxic concentration, p < 0.00001
A549 [18] = test: BrdU incorporation assay; assay type: cell-based, human; details: equitoxic (IC50) concentration, 24 or 48 h
HCT-116 [19] = test: BrdU incorporation assay; assay type: cell-based, human; details: equitoxic (IC50) concentration, 24 or 48 h
A549 [20] = details: reference, 50 µM added 15 min before end of incubation
HCT-116 [21] = details: reference, 50 µM added 15 min before end of incubation
A549 [22] = details: read-out: IC50 cytotoxic activity A549; 72 h ref 51; cited from earlier work
MCF-7 [23] = details: read-out: IC50 cytotoxic activity MCF-7; 72 h ref 51; cited from earlier work
[24] = concentration series up to highest concentration tested

T2 sequence (Q02880 whole entry): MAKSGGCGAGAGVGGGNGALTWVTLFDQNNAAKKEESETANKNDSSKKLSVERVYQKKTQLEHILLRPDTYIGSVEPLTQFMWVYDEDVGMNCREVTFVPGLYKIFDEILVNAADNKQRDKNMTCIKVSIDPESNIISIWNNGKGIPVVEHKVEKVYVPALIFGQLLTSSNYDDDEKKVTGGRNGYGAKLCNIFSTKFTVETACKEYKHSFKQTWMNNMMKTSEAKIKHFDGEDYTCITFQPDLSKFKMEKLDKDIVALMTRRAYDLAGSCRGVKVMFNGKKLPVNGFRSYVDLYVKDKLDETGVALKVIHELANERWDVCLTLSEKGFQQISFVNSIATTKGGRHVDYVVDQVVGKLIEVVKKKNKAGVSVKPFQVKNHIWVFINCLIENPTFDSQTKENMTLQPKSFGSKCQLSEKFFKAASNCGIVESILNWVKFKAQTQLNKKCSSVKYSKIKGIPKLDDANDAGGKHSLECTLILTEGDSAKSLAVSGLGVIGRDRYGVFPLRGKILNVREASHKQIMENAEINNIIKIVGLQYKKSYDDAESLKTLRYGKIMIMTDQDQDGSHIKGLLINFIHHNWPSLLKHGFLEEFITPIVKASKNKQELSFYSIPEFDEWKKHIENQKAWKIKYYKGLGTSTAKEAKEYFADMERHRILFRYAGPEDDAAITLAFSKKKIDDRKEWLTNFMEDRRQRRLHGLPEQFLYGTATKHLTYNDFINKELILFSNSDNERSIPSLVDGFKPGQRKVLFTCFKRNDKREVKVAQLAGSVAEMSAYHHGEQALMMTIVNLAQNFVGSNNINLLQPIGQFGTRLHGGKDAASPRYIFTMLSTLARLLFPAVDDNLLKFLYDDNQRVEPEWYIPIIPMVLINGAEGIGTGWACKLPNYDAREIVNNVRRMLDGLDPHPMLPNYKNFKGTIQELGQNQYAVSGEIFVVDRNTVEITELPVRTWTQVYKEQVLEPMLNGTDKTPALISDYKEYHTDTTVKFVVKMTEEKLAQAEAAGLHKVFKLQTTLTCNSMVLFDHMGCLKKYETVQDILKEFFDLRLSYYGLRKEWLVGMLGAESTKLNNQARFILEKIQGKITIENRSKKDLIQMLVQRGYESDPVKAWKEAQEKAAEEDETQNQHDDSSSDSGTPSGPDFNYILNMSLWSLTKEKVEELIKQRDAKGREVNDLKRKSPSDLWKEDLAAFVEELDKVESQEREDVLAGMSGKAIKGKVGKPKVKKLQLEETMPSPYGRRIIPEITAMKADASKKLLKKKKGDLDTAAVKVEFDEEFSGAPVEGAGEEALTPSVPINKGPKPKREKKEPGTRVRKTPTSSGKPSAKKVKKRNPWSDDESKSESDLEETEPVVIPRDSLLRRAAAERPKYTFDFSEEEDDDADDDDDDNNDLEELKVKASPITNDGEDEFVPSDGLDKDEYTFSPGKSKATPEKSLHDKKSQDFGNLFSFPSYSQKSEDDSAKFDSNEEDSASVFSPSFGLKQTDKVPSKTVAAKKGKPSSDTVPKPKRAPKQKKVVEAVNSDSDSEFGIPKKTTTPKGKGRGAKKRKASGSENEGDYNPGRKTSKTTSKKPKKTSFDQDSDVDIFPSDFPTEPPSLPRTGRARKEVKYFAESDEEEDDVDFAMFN
T1 sequence (P11388 whole entry): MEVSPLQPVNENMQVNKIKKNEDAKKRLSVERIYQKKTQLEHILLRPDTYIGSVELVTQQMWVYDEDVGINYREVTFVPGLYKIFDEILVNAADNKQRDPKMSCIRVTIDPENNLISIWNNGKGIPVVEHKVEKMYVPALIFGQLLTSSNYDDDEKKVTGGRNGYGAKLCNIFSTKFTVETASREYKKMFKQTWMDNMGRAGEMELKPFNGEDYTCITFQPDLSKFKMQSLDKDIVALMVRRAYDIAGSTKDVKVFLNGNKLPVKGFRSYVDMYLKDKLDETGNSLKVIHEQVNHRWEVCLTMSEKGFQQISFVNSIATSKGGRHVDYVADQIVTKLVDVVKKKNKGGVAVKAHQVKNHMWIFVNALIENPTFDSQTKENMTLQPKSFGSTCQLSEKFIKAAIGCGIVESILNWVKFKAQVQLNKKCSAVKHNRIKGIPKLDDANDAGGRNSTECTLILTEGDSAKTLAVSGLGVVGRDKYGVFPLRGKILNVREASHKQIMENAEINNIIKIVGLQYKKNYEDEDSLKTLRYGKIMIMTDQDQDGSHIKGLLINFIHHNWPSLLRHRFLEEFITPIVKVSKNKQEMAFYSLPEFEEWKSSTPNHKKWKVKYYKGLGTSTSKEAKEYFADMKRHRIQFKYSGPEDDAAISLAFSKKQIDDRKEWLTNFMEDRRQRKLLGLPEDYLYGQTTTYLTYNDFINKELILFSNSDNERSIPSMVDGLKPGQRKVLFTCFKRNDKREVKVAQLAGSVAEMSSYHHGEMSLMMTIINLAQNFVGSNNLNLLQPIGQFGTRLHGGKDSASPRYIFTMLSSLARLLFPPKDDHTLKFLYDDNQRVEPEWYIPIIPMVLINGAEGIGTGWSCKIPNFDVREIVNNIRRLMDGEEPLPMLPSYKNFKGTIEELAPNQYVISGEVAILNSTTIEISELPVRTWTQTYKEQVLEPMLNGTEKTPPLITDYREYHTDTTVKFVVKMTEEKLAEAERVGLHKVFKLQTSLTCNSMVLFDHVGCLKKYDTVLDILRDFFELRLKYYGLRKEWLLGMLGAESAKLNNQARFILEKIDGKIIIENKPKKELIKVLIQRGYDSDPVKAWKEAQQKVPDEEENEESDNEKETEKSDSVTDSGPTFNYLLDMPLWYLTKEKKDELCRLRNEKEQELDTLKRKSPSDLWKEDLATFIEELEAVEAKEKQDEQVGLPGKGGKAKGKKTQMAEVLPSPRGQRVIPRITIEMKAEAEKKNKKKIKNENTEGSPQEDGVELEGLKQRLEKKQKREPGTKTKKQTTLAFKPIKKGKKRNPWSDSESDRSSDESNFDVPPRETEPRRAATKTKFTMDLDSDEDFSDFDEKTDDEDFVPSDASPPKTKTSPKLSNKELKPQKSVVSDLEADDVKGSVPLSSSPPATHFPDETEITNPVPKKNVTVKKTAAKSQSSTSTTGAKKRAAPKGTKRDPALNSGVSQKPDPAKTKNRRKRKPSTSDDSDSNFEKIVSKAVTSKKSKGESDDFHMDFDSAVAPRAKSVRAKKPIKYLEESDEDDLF

| Compound | IC50 (U-2 OS) [nM] | Colony-forming ability A549 (A549 [1]) | IC50 (A549 [3]) [nM] | IC50 (U-87 MG) [nM] | IC50 (HCT-116 [4]) [nM] | IC50 (HEK293) [nM] | Stabilisation of Topo IIα/DNA cleavage complex (linear pBR322 plasmid) (Topo IIα [13]) | IC50 (MCF-7 [14]) [nM] | Caspase-3/7 activation, increase compared to control A549 (A549 [15]) [fold] | also measured |
| --- | --- | --- | --- | --- | --- | --- | --- | --- | --- | --- |
| c1coc(-c2ccc3c(c2)[nH]c2cc(-c4ccco4)ccc23)c1 [Compound 27a, 2,7-Di(2-furyl)-9H-carbazole] | 370 ± 50 | reduced the colony number | 260 ± 120 | 450 ± 150 | 220 ± 40 | 190 ± 70 | do not stabilise the covalent cleavage complex | 790 ± 210 | 3.4 | Inhibition of Topo IIα-mediated pBR322 relaxation (Topo IIα [2]; highest tested concentrations): moderately affected; Increase in fraction of apoptotic cells compared to control HCT-116 (HCT-116 [5]; Annexin V/7-AAD): eightfold increase; Necrosis activation HCT-116 (HCT-116 [5]): slightly activated necrosis; Inhibition of Topo IIβ-mediated kDNA decatenation (human Topo IIβ [6]; 100 µM): completely inhibited decatenation; Inhibition of Topo IIα-mediated kDNA decatenation (Topo IIα [7]; [24]): either completely inhibited decatenation only at the highest concentration tested, or partially inhibited the decatenation of higher-order catenates; Inhibition of Topo IIβ-mediated pBR322 relaxation (human Topo IIβ [8]; highest tested concentrations): moderately affected; Increase in fraction of apoptotic cells compared to control A549 (A549 [9]): eightfold increase; IC50 [10]: < 1000 nM; Colony-forming ability HCT-116 (HCT-116 [11]): reduced the colony number; TUNEL-positive cells HCT-116 (HCT-116 [12]): most massive effect |
| c1coc(-c2ccc3[nH]c4ccc(-c5ccco5)cc4c3c2)c1 [Compound 36a, 3,6-Di(2-furyl)-9H-carbazole] | 990 ± 180 | reduced the colony number | 930 ± 150 | 2190 ± 300 | 480 ± 60 | 1650 ± 130 | do not stabilise the covalent cleavage complex | 1390 ± 290 | 5.7 | Isoform selectivity of relaxation inhibition (Topo IIα vs Topo IIβ) (Topo IIα [2]; from relaxation gels with both isoforms): selectively inhibits the relaxation activity of Topo IIα; Inhibition of Topo IIα-mediated pBR322 relaxation (Topo IIα [2]; 20–100 µM): fully inhibited DNA relaxation; Inhibition of Topo IIβ-mediated kDNA decatenation (human Topo IIβ [6]; highest concentration tested): partially inhibiting decatenation only at the highest concentration tested; Inhibition of Topo IIα-mediated kDNA decatenation (Topo IIα [7]; 4–100 µM): effective and concentration-dependent inhibition; Inhibition of Topo IIβ-mediated pBR322 relaxation (human Topo IIβ [8]; 20–100 µM): did not impact Topo IIβ activity; Colony-forming ability HCT-116 (HCT-116 [11]): reduced the colony number; Effect on ETP-induced DNA cleavage (linear plasmid) (Topo IIα [13]; co-treatment with ETP, Topo IIα): reduced the level of linear plasmid; Cell cycle effect HCT-116 (G0/G1 phase) (HCT-116 [16]): time-dependent increase in the number of cells in the G0/G1 phase |
| c1csc(-c2ccc3[nH]c4ccc(-c5cccs5)cc4c3c2)c1 [Compound 36b, 3,6-Di(2-thienyl)-9H-carbazole] | 710 ± 60 | lower inhibitory activity | 600 ± 100 | 1400 ± 240 | 270 ± 110 | 320 ± 110 | do not stabilise the covalent cleavage complex | 830 ± 210 | 2.5 | Inhibition of Topo IIα-mediated pBR322 relaxation (Topo IIα [2]; highest tested concentrations): moderately affected; Cells in G0/G1 phase MCF-7 (MCF-7 [17]): 59.85 ± 2.15%; Necrosis activation HCT-116 (HCT-116 [5]): slightly activated necrosis; Inhibition of Topo IIα-mediated kDNA decatenation (Topo IIα [7]; [24]): either completely inhibited decatenation only at the highest concentration tested, or partially inhibited the decatenation of higher-order catenates; Inhibition of Topo IIβ-mediated pBR322 relaxation (human Topo IIβ [8]; highest tested concentrations): moderately affected; Decrease in BrdU-positive cells A549 (A549 [18]): approximately 4 fold; Decrease in BrdU-positive cells HCT-116 (HCT-116 [19]): ~3.5 fold |
| COc1cc([C@@H]2c3cc4c(cc3[C@@H](O[C@@H]3O[C@@H]5CO[C@@H](C)O[C@H]5[C@H](O)[C@H]3O)[C@H]3COC(=O)[C@H]23)OCO4)cc(OC)c1O [Etoposide, etoposide, reference compound] | 610 ± 40 | – | 540 ± 210 | 11900 ± 1310 | 390 ± 10 | – | – | 830 ± 150 | – | – |
| N#CC(C#N)=NNc1ccc(OC(F)(F)F)cc1 [FCCP, carbonyl cyanide 4-(trifluoromethoxy)phenylhydrazone] | – | – | – | – | – | – | – | – | – | Increase in JC-1 monomers vs control A549 (A549 [20]): 11 fold; Increase in JC-1 monomers vs control HCT-116 (HCT-116 [21]): 6.3 fold |
| C[C@@H](CN1CC(=O)NC(=O)C1)N1CC(=O)NC(=O)C1 [ICRF-187, reference compound] | – | – | – | – | – | – | – | – | – | Inhibition of Topo IIα-mediated pBR322 relaxation (Topo IIα [2]; reference at 100 µM): completely inhibited relaxation activity; Inhibition of Topo IIβ-mediated kDNA decatenation (human Topo IIβ [6]; 100 µM): more significant effect than ETP; Inhibition of Topo IIβ-mediated pBR322 relaxation (human Topo IIβ [8]; reference at 100 µM): relatively lower inhibitory effects |
| O=C1NC(=S)NC(=O)C1C(=O)Nc1ccccc1 [merbarone] | – | – | – | – | – | – | – | – | – | IC50 (A549 [22]): 40 ± 2.7 µM; IC50 (MCF-7 [23]): 83.9 ± 3 µM |
